Holding throughout (format): functional
In assay [1] the test system is Radical scavenging activity. Briefly: Antioxidant activity assessed as DPPH radical scavenging activity at 400 ug/ml. The gist of the method:
(§1)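 Each test sample was mixed with 1 ml DPPH in methanol, incubated at 37 °C for 30 min, and read spectrophotometrically at 517 nm with a blank reading. Scavenging % was expressed as the absorbance decrease at 517 nm relative to DPPH solution without test sample.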

Assay [2] has as its system Bacillus cereus. Briefly: microbe, parasite or virus in culture. The note with it: ATCC 11778, 24 h.
Assay [3] relates to Klebsiella pneumoniae. Description: microbe, parasite or virus in culture. The note with it: ATCC 11298, 24 h, read-out: IZ.
Assay [4] relates to Escherichia coli. Briefly: microbe, parasite or virus in culture. Conditions: ATCC 25922, 24 h.
Assay [5] is described as follows: Antioxidant activity assessed as ABTS radical scavenging activity at 200 ug/ml. The gist of the method:
(§2)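 Test samples at 50, 100, 200 and 400 ug/ml were each mixed with 1 ml of freshly prepared ABTS radical cation solution, adjusted to absorbance 0.7–0.9 at 734 nm. Mixtures reacted 2 h in the dark, then absorbance was read at 734 nm against a blank. Scavenging % was taken as the absorbance decrease relative to ABTS solution without test sample.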

A short description of assay [6]: Antioxidant activity assessed as ABTS radical scavenging activity. The gist of the method: as §2
Assay [7] concerns Radical scavenging activity. Briefly: Antioxidant activity assessed as DPPH radical scavenging activity at 100 ug/ml. The gist of the method:
as §1

The subject of assay [8] is Staphylococcus aureus. Description: microbe, parasite or virus in culture. Conditions: ATCC 9144, 24 h, read-out: IZ.
Assay [9] concerns Klebsiella pneumoniae. Description: microbe, parasite or virus in culture. Conditions: ATCC 11298, 24 h.
Assay [10] deals with Bacillus cereus. Description: Antimicrobial activity against Bacillus cereus ATCC 11778 at 100 ug/ml after 24 hrs by paper disk diffusion method. Conditions: ATCC 11778, 24 h, read-out: IZ.
Assay [11] in a line: Antioxidant activity assessed as ABTS radical scavenging activity at 100 ug/ml. The gist of the method: as §2
In assay [12] the test system is Radical scavenging activity. Description: Antioxidant activity assessed as DPPH radical scavenging activity at 200 ug/ml. The gist of the method: as §1
A short description of assay [13]: Antioxidant activity assessed as ABTS radical scavenging activity at 50 ug/ml. The gist of the method: as §2
Assay [14] relates to Escherichia coli. Briefly: microbe, parasite or virus in culture. The note with it: ATCC 25922, 24 h, read-out: IZ.
Assay [15] deals with Radical scavenging activity. Briefly: Antioxidant activity assessed as DPPH radical scavenging activity. The gist of the method: as §1
Assay [16] concerns Radical scavenging activity. Description: Antioxidant activity assessed as DPPH radical scavenging activity at 50 ug/ml. The gist of the method:
as §1

Assay [17] deals with Staphylococcus aureus. Briefly: microbe, parasite or virus in culture. Conditions: ATCC 9144, 24 h.
A short description of assay [18]: Antioxidant activity assessed as ABTS radical scavenging activity at 400 ug/ml. The gist of the method: as §2
Assay [19] deals with MCF7. Description: Cytotoxicity against human MCF7 cells after 24 hrs by MTT assay. Conditions: MCF7, 24 h. The gist of the method: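 Exponentially growing cells plated at 10⁴ cells/well and allowed to attach, then exposed to test compounds or doxorubicin (dissolved in 0.1% DMSO, diluted in medium; range 1–100) for 24 h; controls received medium with 0.1% DMSO. MTT (1 mg/ml) added for 4 h at 37 °C, formazan dissolved in DMSO, absorbance read at 540 nm; % cytotoxicity calculated from blank-corrected absorbances versus control.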

Molecules are shown by their SMILES. Values after ≈ are worked out from the molar mass of the structure shown. Active and inactive are the calls of the source. No cut-off for these calls is given here.

On to `COc1ccc(C2C(C#N)=C(N)OC(c3c[nH]c4ccccc34)=C2C#N)cc1` (stereo not drawn), for which the Activity was determined as 60.2% in assay [1] (at 400 µg/mL); 26.4% in assay [5] (at 200 µg/mL); 56.9% in assay [7] (at 100 µg/mL); 20% in assay [11] (at 100 µg/mL); 59.9% in assay [12] (at 200 µg/mL); 12.4% in assay [13] (at 50 µg/mL). Also, the results for the Activity in assay [16] (at 50 µg/mL) and in [18] (at 400 µg/mL) were 53.6% and 28.7%, respectively. Also, the MIC stood at 24.5 µg/mL (≈ 66.5 µM) in assay [2], 23.4 µg/mL (≈ 63.5 µM) in assay [4], 19.6 µg/mL (≈ 53.2 µM) in assay [9] and 15.4 µg/mL (≈ 41.8 µM) in assay [17]. For the same compound, the zone of inhibition at 100 µg/mL in [3] was 19 mm; in [8], 21 mm; in assay [10] it was 16 mm; in [14], 18 mm. The figures for the IC50 in assay [6] and in assay [15] were 858.69 µg/mL (≈ 2330 µM) and below 50 µg/mL, respectively.
On to `N#CC1=C(N)OC(c2c[nH]c3ccccc23)=C(C#N)C1c1cccc(Br)c1` (stereo not drawn), for which the outcome in assay [1], in assay [5], in assay [6], in assay [7], in assay [11] and in assay [12] was inactive. The outcome in assay [13], in [15], in assay [16] and in [18] was inactive. Besides, the MIC worked out at 24 µg/mL (≈ 57.5 µM) in assay [2], 30.2 µg/mL (≈ 72.4 µM) in assay [4], 26.3 µg/mL (≈ 63 µM) in [9] and 27.5 µg/mL (≈ 65.9 µM) in assay [17]. In addition, the zone of inhibition at 100 µg/mL is 14 mm in assay [3], 16 mm in [8], 14 mm in assay [10] and 14 mm in assay [14].
Consider `Cc1ccc(C2C(C#N)=C(N)OC(c3c[nH]c4ccccc34)=C2C#N)cc1` (stereo not drawn), for which the Activity was determined as 30.4% in [1] (at 400 µg/mL); 6.2% in [5] (at 200 µg/mL); 25.8% in assay [7] (at 100 µg/mL); 5.5% in assay [11] (at 100 µg/mL); 28.9% in assay [12] (at 200 µg/mL); 5.2% in assay [13] (at 50 µg/mL). The values for the Activity in [16] (at 50 µg/mL) and in assay [18] (at 400 µg/mL) were 24.8% and 8.5%, respectively. Also, the MIC is 25.8 µg/mL (≈ 73.2 µM) in assay [2], 36.3 µg/mL (≈ 103 µM) in [4], 25.1 µg/mL (≈ 71.2 µM) in [9] and 22.3 µg/mL (≈ 63.3 µM) in [17]. The zone of inhibition at 100 µg/mL came out at 17 mm in assay [3], 20 mm in assay [8], 14 mm in assay [10] and 15 mm in assay [14]. Besides, the IC50 in [6] was above 1000 µg/mL; in assay [15], 1590.74 µg/mL (≈ 4510 µM).
In assay [19], `COc1cccc2c1C(=O)c1c(O)c3c(c(O)c1C2=O)C[C@@](O)(C(=O)CO)C[C@@H]3O[C@H]1C[C@H](N)[C@H](O)[C@H](C)O1` [DOXORUBICIN] gave a GI50 of 20 nM and a TGI of 210 nM.
For `O=C1O[C@H]([C@@H](O)CO)C(O)=C1O` [ASCORBIC ACID], the Activity in [1] (at 400 µg/mL) was found to be 85.3%; in assay [5] (at 200 µg/mL), 31.5%; in assay [7] (at 100 µg/mL) it was 79.7%; in [11] (at 100 µg/mL), 29.7%; in assay [12] (at 200 µg/mL), 82.3%; in [13] (at 50 µg/mL) it was 28.8%. The Activity is 77.2% in assay [16] (at 50 µg/mL) and 33.4% in assay [18] (at 400 µg/mL). Further, the values for the IC50 in assay [6] and in assay [15] were 650 µg/mL (≈ 3690 µM) and below 50 µg/mL, respectively.
Consider `O=C(O)c1cn(C2CC2)c2cc(N3CCNCC3)c(F)cc2c1=O` [CIPROFLOXACIN], for which the MIC was 0.3 µg/mL (≈ 0.905 µM) in assay [2], 0.1 µg/mL (≈ 0.302 µM) in assay [9] and 0.2 µg/mL (≈ 0.604 µM) in [17]. For the same compound, the zone of inhibition at 100 µg/mL in assay [3] was 26 mm; in assay [8], 26 mm; in assay [10] it was 25 mm; in [14], 27 mm.

The values are drawn from ChEMBL document CHEMBL1221298, “InCl3 mediated one-pot multicomponent synthesis, anti-microbial, antioxidant and anticancer evaluation of 3-pyranyl indole derivatives” (Bioorg Med Chem Lett, 2010).
